Source: ChEMBL document CHEMBL2146383, “Identification of an Orally Bioavailable, Potent, and Selective Inhibitor of GlyT1” (ACS Med Chem Lett, 2010)
Each block holds one compound with its values, some of them ahead of it. The source made the active and inactive calls.

Legend:
[1] = Metabolic stability in human liver microsomes assessed as compound turnover at 1 uM after 15 mins; format: ADME, Microsome; conditions: read-out: Drug metabolism
How it was run: (§1)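 Test compound at 1 μM incubated with human or rat liver microsomes (0.5 mg/mL protein) at 37 °C for 15 min; turnover measured.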

[2] = Metabolic stability in rat liver microsomes assessed as compound turnover at 1 uM after 15 mins; format: ADME, Microsome; conditions: read-out: Drug metabolism; how it was run: as §1
[3] = target: T1, Sodium- and chloride-dependent glycine transporter 1 (Homo sapiens, UniProt P48067); experiment: Inhibition of human GlyT1a after 15 mins
T1 sequence (P48067 whole entry): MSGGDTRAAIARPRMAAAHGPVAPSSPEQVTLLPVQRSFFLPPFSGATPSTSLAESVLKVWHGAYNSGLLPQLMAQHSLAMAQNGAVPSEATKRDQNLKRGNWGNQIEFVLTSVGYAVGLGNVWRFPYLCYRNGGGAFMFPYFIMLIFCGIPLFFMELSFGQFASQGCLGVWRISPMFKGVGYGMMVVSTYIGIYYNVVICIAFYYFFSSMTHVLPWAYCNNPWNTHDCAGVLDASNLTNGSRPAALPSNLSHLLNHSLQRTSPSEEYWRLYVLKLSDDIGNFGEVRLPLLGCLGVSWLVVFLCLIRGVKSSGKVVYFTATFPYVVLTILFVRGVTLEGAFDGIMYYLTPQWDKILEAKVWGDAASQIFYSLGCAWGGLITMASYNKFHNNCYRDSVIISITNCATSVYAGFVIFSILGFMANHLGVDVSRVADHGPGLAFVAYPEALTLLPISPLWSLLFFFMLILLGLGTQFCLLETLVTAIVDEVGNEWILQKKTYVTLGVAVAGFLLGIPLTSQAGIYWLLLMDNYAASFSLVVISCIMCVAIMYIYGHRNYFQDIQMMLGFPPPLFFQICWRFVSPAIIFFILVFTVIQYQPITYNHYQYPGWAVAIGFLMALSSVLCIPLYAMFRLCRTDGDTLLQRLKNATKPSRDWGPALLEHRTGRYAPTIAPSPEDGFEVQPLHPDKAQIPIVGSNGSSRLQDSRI
How it was run: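 Human GlyT1, hGlyT1a isoform; IC50 taken as the average of at least two measurements.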

Cytochrome P450 2C9 = Cytochrome P450 2C9 (Homo sapiens, UniProt P11712); experiment: Inhibition of CYP2C9; format: ADME
Plasma [4] = experiment: Covalent binding affinity in rat plasma at 20 mg/kg, po after 6 hrs; format: ADME, organism-based; parameters: dose 20 mg/kg, route oral; conditions: in vivo
How it was run: (§2)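 Rats dosed orally at 20 mg/kg; liver and plasma proteins sampled 6 h postdose; covalently bound drug-derived material expressed as pmol equiv/mg protein.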

Liver = experiment: Covalent binding affinity at liver protein in rat at 20 mg/kg, po after 6 hrs; format: ADME, organism-based; parameters: dose 20 mg/kg, route oral; conditions: in vivo; how it was run: as §2
[5] = Volume of distribution at steady state in rat at 1 mg/kg, po and 1 mg/kg, iv; format: ADME, organism-based; conditions: in vivo, read-out: Vdss
How it was run: (§3)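 Rat PK: 1.0 mg/kg iv and po, oral arm as 0.5% methocel suspension; plasma Cl, Vd(ss), T1/2, F, Cmax (μM) and Tmax determined.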

[6] = Cmax in rat at 1 mg/kg, po and 1 mg/kg, iv; format: ADME, organism-based; conditions: in vivo; how it was run: as §3
[7] = Tmax in rat at 1 mg/kg, po and 1 mg/kg, iv; format: ADME, organism-based; conditions: in vivo; how it was run: as §3
Rattus norvegicus [8] = experiment: Covalent binding in rat at 20 mg/kg, po after 6 hrs; format: ADME, organism-based; parameters: dose 20 mg/kg, route oral; conditions: in vivo; how it was run: as §2
Mus musculus = species: Mus musculus; experiment: Binding affinity to mouse P-gp
[9] = Oral bioavailability in rhesus monkey at 1 mg/kg; format: ADME, organism-based, Macaca mulatta; conditions: in vivo
How it was run: (§4)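 Rhesus monkey pharmacokinetics after 1.0 mg/kg by both iv and oral routes; reported parameters are Cl, Vd(ss), T1/2, F, Cmax (μM) and Tmax.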

[10] = Volume of distribution at steady state in dog at 1 mg/kg, po and 1 mg/kg, iv; format: ADME, organism-based, Canis lupus familiaris; conditions: in vivo, read-out: Vdss
How it was run: (§5)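 Dog PK: single 1.0 mg/kg dose given iv and po; oral dosing in 0.5% methocel suspension. Clearance, Vd(ss), half-life, oral bioavailability (F), Cmax (μM) and Tmax derived from the plasma profiles.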

[11] = Clearance in dog at 1 mg/kg, po and 1 mg/kg, iv; format: ADME, organism-based, Canis lupus familiaris; conditions: in vivo; how it was run: as §5
[12] = Volume of distribution at steady state in rhesus monkey at 1 mg/kg, po and 1 mg/kg, iv; format: ADME, organism-based, Macaca mulatta; conditions: in vivo, read-out: Vdss; how it was run: as §4
Rattus norvegicus [13] = experiment: Inhibition of GlyTl in rat frontal cortex assessed as increase extracellular glycine level after 3 mg/kg, po up to 4 hrs relative to baseline; format: functional; parameters: scale not given: the % may be the effect or the level left
How it was run: (§6)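 Microdialysis probe placed in rat frontal cortex; extracellular glycine sampled up to 4 h after oral dosing at 3 or 20 mg/kg; peak glycine efflux given as % of basal level, mean ± SEM.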

[14] = Tmax in rhesus monkey at 1 mg/kg, po and 1 mg/kg, iv; format: ADME, organism-based, Macaca mulatta; conditions: in vivo; how it was run: as §4
[15] = Cmax in dog at 1 mg/kg, po and 1 mg/kg, iv; format: ADME, organism-based, Canis lupus familiaris; conditions: in vivo; how it was run: as §5
[16] = Ratio of drug level in brain to plasma in rat at 10 mg/kg, po; format: ADME, organism-based; parameters: dose 10 mg/kg, route oral; conditions: read-out: BPR
Rattus norvegicus [17] = experiment: Inhibition of GlyTl in rat frontal cortex assessed as increase in extracellular glycine level at 20 mg/kg, po up to 4 hrs relative to baseline; format: functional; parameters: scale not given: the % may be the effect or the level left; how it was run: as §6
[18] = Half life in rat at 1 mg/kg, po and 1 mg/kg, iv; format: ADME, organism-based; conditions: in vivo; how it was run: as §3
Rhesus monkey = experiment: Receptor plasma occupancy at Glyt1 in rhesus monkey pons assessed as inhibition of [18F]MK-6577 uptake administered as iv bolus plus infusion by PET imaging; format: functional, Macaca mulatta
How it was run: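 Rhesus monkeys (~10 kg) sedated with ketamine 10 mg/kg im, induced with propofol 5 mg/kg iv, and maintained on propofol 0.4 mg/kg/min. Compound given iv as bolus plus infusion in EtOH:H2O:PEG400 (10:40:50); ~5 mCi [18F]MK-6577 injected 1 h into the infusion. Dynamic PET scans compared baseline and blockade uptake to derive an occupancy versus plasma concentration curve and plasma Occ50.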

Rattus norvegicus [19] = experiment: Inhibition of PCP-induced cognitive deficit in extra dimensional shift in intra/extra dimensional rat model of executive function at 3 mg/kg, po; format: functional, organism-based; parameters: dose 3 mg/kg
How it was run: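 Rats given subchronic PCP to impair attentional set shifting, then dosed 3 mg/kg po; all ID/ED discriminations run, with trials to criterion scored for the extra-dimensional shift; significance at p < 0.05 versus PCP and vehicle groups.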

[20] = Oral bioavailability in rat at 1 mg/kg; format: ADME, organism-based; conditions: in vivo; how it was run: as §3
[21] = Clearance in rat at 1 mg/kg, po and 1 mg/kg, iv; format: ADME, organism-based; conditions: in vivo; how it was run: as §3
[22] = Tmax in dog at 1 mg/kg, po and 1 mg/kg, iv; format: ADME, organism-based, Canis lupus familiaris; conditions: in vivo; how it was run: as §5
[23] = Clearance in rhesus monkey at 1 mg/kg, po and 1 mg/kg, iv; format: ADME, organism-based, Macaca mulatta; conditions: in vivo; how it was run: as §4
[24] = Half life in dog at 1 mg/kg, po and 1 mg/kg, iv; format: ADME, organism-based, Canis lupus familiaris; conditions: in vivo; how it was run: as §5
Homo sapiens = species: Homo sapiens; experiment: Binding affinity to human P-gp
Plasma [25] = experiment: Receptor occupancy at Glyt1 in rat plasma at 10 mg/kg, po; format: functional
[26] = Cmax in rhesus monkey at 1 mg/kg, po and 1 mg/kg, iv; format: ADME, organism-based, Macaca mulatta; conditions: in vivo; how it was run: as §4
[27] = Oral bioavailability in dog at 1 mg/kg; format: ADME, organism-based, Canis lupus familiaris; conditions: in vivo; how it was run: as §5
[28] = Half life in rhesus monkey at 1 mg/kg, po and 1 mg/kg, iv; format: ADME, organism-based, Macaca mulatta; conditions: in vivo; how it was run: as §4
Cytochrome P450 2D6 = Cytochrome P450 2D6 (Homo sapiens, UniProt P10635); experiment: Inhibition of CYP2D6; format: ADME
Cytochrome P450 3A4 = Cytochrome P450 3A4 (Homo sapiens, UniProt P08684); experiment: Inhibition of CYP3A4; format: ADME
Brain = experiment: Receptor occupancy at Glyt1 in rat brain at 10 mg/kg, po; format: functional

Sequence of Cytochrome P450 2C9 (P11712 whole entry): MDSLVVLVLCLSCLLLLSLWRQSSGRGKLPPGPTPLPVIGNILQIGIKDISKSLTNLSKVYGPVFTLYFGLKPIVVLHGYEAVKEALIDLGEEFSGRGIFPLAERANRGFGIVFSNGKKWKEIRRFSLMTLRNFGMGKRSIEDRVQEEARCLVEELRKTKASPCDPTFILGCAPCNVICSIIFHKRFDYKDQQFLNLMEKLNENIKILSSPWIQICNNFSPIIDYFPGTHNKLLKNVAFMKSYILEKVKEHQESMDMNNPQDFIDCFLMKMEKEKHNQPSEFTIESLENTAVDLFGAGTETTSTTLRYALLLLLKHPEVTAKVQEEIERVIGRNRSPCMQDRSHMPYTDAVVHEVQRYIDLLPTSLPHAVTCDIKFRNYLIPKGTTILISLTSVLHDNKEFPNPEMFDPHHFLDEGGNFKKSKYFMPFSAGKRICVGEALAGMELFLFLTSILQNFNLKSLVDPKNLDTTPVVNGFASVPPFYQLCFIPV
Sequence of Cytochrome P450 3A4 (P08684 whole entry): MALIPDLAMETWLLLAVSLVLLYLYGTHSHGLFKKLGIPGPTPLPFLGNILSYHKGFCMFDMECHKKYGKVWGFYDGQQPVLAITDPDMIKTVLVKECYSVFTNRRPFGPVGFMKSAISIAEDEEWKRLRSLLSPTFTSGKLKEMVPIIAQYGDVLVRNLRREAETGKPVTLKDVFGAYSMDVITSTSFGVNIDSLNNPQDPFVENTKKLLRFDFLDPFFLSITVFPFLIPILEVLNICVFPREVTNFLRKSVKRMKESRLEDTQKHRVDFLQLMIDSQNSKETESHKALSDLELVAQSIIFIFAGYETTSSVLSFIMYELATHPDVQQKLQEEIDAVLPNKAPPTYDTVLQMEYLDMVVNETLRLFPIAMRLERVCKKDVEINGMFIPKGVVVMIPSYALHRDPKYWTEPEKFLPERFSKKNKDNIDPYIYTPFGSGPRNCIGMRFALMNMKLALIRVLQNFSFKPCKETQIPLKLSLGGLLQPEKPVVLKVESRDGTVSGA
Sequence of Cytochrome P450 2D6 (P10635 whole entry): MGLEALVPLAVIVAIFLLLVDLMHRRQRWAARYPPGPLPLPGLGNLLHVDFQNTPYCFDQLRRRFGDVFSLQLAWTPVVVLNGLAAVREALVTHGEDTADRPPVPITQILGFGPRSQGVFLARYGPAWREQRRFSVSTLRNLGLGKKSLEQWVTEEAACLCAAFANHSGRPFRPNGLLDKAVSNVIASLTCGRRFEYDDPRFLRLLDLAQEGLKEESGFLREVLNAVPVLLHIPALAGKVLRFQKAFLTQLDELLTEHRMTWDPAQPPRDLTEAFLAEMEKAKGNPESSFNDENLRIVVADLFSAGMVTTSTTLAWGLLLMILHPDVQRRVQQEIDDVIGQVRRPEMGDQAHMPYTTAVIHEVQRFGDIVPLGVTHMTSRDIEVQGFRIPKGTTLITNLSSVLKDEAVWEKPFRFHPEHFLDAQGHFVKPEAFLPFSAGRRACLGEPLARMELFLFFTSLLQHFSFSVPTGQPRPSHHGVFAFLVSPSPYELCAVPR

Structure (SMILES): O=C(NC[C@]1(CC2CC2)CC[C@H](S(=O)(=O)c2c[nH]nn2)CC1)c1ccc(Cl)cc1Cl
IC50 [3]: 3000 nM | inhibition (INH) (Cytochrome P450 2C9): Active

Structure (SMILES): O=C(NC[C@]1(CC2CC2)CC[C@@H](S(=O)(=O)c2cnn[nH]2)CC1)c1ccc(Cl)cc1Cl
IC50 [3]: 3000 nM | IC50 (Cytochrome P450 2C9): 10 nM

Structure (SMILES): Cn1cc(S(=O)(=O)[C@H]2CC[C@](CNC(=O)c3ccc(Cl)cc3Cl)(CC3CC3)CC2)nn1
IC50 (Cytochrome P450 2D6): > 10 µM | IC50 (Cytochrome P450 3A4): > 10 µM | Occ50 (Brain): 0.2 µM | Kp [16]: 0.16 | IC50 (Cytochrome P450 2C9): > 10000 nM | Occ50 (Plasma [25]): 1.2 µM

Structure (SMILES): CCCS(=O)(=O)[C@H]1CC[C@@](CNC(=O)c2ccc(Cl)cc2Cl)(CC2CC2)CC1
IC50 [3]: 1630 nM

Structure (SMILES): Cn1cc(S(=O)(=O)[C@H]2CC[C@@](CNC(=O)c3ccc(Cl)cc3Cl)(CC3CC3)CC2)nn1
Kp [16]: 0.1

Structure (SMILES): Cc1nnc(S(=O)(=O)[C@H]2CC[C@@](CNC(=O)c3ccc(Cl)cc3Cl)(CC3CC3)CC2)s1
IC50 [3]: 3330 nM

Structure (SMILES): CCS(=O)(=O)[C@H]1CC[C@@](CNC(=O)c2ccc(Cl)cc2Cl)(CC2CC2)CC1
IC50 [3]: 1320 nM

Structure (SMILES): CS(=O)(=O)[C@H]1CC[C@](CNC(=O)c2ccc(Cl)cc2Cl)(CC2CC2)CC1
IC50 [3]: 3330 nM

Continued, in another order:

metabolised at 0.25 h, 1 µM [1]: 40% | metabolised at 0.25 h, 1 µM [2]: 41% | IC50 [3]: 7.3 nM
Structure (SMILES): Cc1cc(S(=O)(=O)[C@H]2CC[C@](CNC(=O)c3ccc(Cl)cc3Cl)(CC3CC3)CC2)no1

Activity (Plasma [4]): 214 pmolequiv/mg | PB (Liver): 153 pmolequiv/mg | IC50 [3]: 26 nM
Structure (SMILES): CCS(=O)(=O)N1CCC(CNC(=O)c2ccc(Cl)cc2Cl)(CC2CC2)CC1

metabolised at 0.25 h, 1 µM [1]: 55% | metabolised at 0.25 h, 1 µM [2]: 53% | IC50 [3]: 36.9 nM
Structure (SMILES): CCCS(=O)(=O)[C@H]1CC[C@](CNC(=O)c2ccc(Cl)cc2Cl)(CC2CC2)CC1

IC50 [3]: 132 nM
Structure (SMILES): CCS(=O)(=O)[C@H]1CC[C@](CNC(=O)c2ccc(Cl)cc2Cl)(CC2CC2)CC1

Vd [5]: 4.1 L/kg | Cmax [6]: 140 nM | Tmax [7]: 48 min | PB (Rattus norvegicus [8]): < 25 pmolequiv/mg | Activity (Mus musculus): inactive | metabolised at 0.25 h, 1 µM [1]: 35% | bioavailability [9]: 2% | Vd [10]: 3.1 L/kg | clearance [11]: 4.9 mL/min/kg | Vd [12]: 2.3 L/kg | Tmax [14]: 2.7 h | Cmax [15]: 1390 nM | Kp [16]: 2.3 | metabolised at 0.25 h, 1 µM [2]: 40% | half-life [18]: 144 min | bioavailability [20]: 65% | IC50 [3]: 29 nM | clearance [21]: 36 mL/min/kg | Tmax [22]: 1 h | clearance [23]: 24 mL/min/kg | half-life [24]: 600 min | Activity (Homo sapiens): inactive | Cmax [26]: 40 nM | bioavailability [27]: 48% | half-life [28]: 90 min
Structure (SMILES): O=C(NC[C@]1(CC2CC2)CC[C@H](S(=O)(=O)CC2CC2)CC1)c1ccc(Cl)cc1Cl
Activity (Rattus norvegicus [13]): 151% | Activity (Rattus norvegicus [17]): 184% | Occ50 (Rhesus monkey): 120 nM | inhibition (Rattus norvegicus [19]): Active | Occ50 (Plasma [25]): 0.35 µM

IC50 [3]: 629 nM
Structure (SMILES): O=C(NC[C@]1(CC2CC2)CC[C@H](S(=O)(=O)CC2CCC2)CC1)c1ccc(Cl)cc1Cl

metabolised at 0.25 h, 1 µM [1]: 35% | metabolised at 0.25 h, 1 µM [2]: 40% | IC50 [3]: 29 nM
Structure (SMILES): Cc1ccc(S(=O)(=O)[C@H]2CC[C@@](CNC(=O)c3ccc(Cl)cc3Cl)(CC3CC3)CC2)nn1

metabolised at 0.25 h, 1 µM [1]: 35% | metabolised at 0.25 h, 1 µM [2]: 51% | IC50 [3]: 8.6 nM
Structure (SMILES): Cc1cc(S(=O)(=O)[C@H]2CC[C@@](CNC(=O)c3ccc(Cl)cc3Cl)(CC3CC3)CC2)no1
